# In ChEMBL document CHEMBL4513216, “Probing the Open Global Health Chemical Diversity Library for Multistage-Active Starting Points for Next-Generation Antimalarials” (ACS Infect Dis, 2020):
# Assay: Toxicity liver stage against HepG2, at 10uM
# Assay type: cell-based
# Set-up: test concentration 10 uM, cell line HepG2-A16-CD81EGFP
# Conditions: human, HepG2-A16-CD81EGFP cells; read-out: INHIBITION
# Outline: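 Uninfected HepG2-A16-CD81EGFP cells, 3 × 10^3 per well, 1536-well, plated on prespotted compound at 10 μM final, parasite-free screening media added to match infected plates; puromycin 10 μM positive, DMSO 0.5% negative; run in parallel with 48 h PbLuc assay at 37 °C, 5% CO2; viability by CellTiter-Glo luminescence, normalized to controls.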
row,SMILES,cytotoxicity at 10 µM
1,Oc1ccccc1CN1C[C@H](O)C[C@H]1c1nc(Cc2ccccc2)no1,-4.82%
2,CC(C)n1cnc2ccc(NC(=O)CCCn3cccn3)cc2c1=O,-10.6%
3,Cc1cccnc1NC(=O)C1CSc2ncc(C)c(=O)n2C1 (stereo unspecified),-1.62%
4,CC(C)(C)CC(=O)NCCn1ccc(-c2ccncc2)n1,-3.4%
5,Cc1nnc(N2C[C@@H]3CCCO[C@@H]3[C@H](N(C)C)C2)s1,17.5%
6,O=C1NC2(CCN(C(=O)Cc3ccsc3)CC2)CC1c1ccccc1 (stereo unspecified),-2.04%
7,CN1CC(=O)N(c2cccc(F)c2)CC12CCN(Cc1ccccn1)C2 (stereo unspecified),2.49%
8,c1ccc(C[C@H]2[C@H](N3CCOCC3)CCN2Cc2cccnc2)cc1,-4.34%
9,C[C@@H]1C[C@@H]2CCN(C(=O)c3cnccn3)C[C@H]2O1,-10.6%
10,CCOC(=O)CNC(=O)c1cc(-c2ccccc2)nc2ncnn12,-5.75%
11,Cc1nc(N2CCOCC2)sc1C(=O)NCC(C)(C)N1CCCCC1,5.7%
12,Cc1nc(-c2ccc(CNS(=O)(=O)N(C)C)cc2)ccc1C(N)=O,-8.53%
13,CC(NCCCN1CCCC1=O)c1cc(Br)ccc1F (stereo unspecified),1.63%
14,Cc1ccc(S(=O)(=O)NCc2[nH]ncc2Br)cc1C,5.23%
15,CCC(C)NC(=O)c1sccc1-n1cnnn1 (stereo unspecified),5.45%
16,CCCS(=O)(=O)CCN1CCN(C(C#N)c2ccccc2)CC1 (stereo unspecified),-5.02%
17,CC(C)Cc1nc(C[S+]([O-])CC(=O)NCc2ccccc2)no1 (stereo unspecified),-6.45%
18,Cc1ncc2c(n1)CN(Cc1nc(-c3ccsc3)oc1C)CC2,1.97%
19,CCC(=O)NCC(=O)NC(C)c1ccc(OCCC(C)C)cc1 (stereo unspecified),7.89%
20,CC(C)Nc1ncccc1C(=O)NC1CC(=O)N(CC(F)(F)F)C1 (stereo unspecified),-1.54%
21,N#Cc1ccc(CN2CCN(c3cncc(Cl)n3)CC2=O)cc1,7.55%
22,CCc1ccc(O)c(C(=O)N2CCN(CC(=O)N3CCCCC3)CC2)c1,9.06%
23,CC(NC(=O)N1CCCN(C)CC1)c1ccc(S(N)(=O)=O)cc1 (stereo unspecified),-11.7%

row,SMILES,cytotoxicity at 10 µM
1,COC(=O)c1oc(CNC(C)(C)c2ccc3c(c2)OCCO3)cc1C,5.36%
2,CCN(CC1CCOC1)C(=O)NCc1ccc(-n2cncn2)nc1 (stereo unspecified),0.0529%
3,CC(c1cccnc1)N1CCN(C(=O)NCc2cnn(C)c2)CC1 (stereo unspecified),-2.38%
4,CN1CCC(C(=O)N2CCN(Cc3cccc(Cl)c3)CC2)CC1=O (stereo unspecified),5.44%
5,CN(C)CCOc1ccc(CNC(=O)c2cccc(Cl)c2Cl)cc1,15.5%
6,O=C(Cc1ccc2c(c1)CCO2)Nc1cccnc1-n1cncn1,3.94%
7,CC(c1ccc(Cl)cc1)N1CCN(CCCS(C)(=O)=O)CC1 (stereo unspecified),-8.73%
8,N#Cc1cc(NC(=O)c2ccccn2)ccc1N1CCC(O)CC1,0.73%
9,Cc1nc(CN2CCC(CNC(=O)C3CCOC3)CC2)oc1C (stereo unspecified),0.0966%
10,O=C(C(CNCc1ccccn1)c1ccccc1)N1CCOCC1 (stereo unspecified),0.983%
11,NC(=O)NC(=O)CCN1CCCC1c1nc(C2CCCCC2)co1 (stereo unspecified),5.33%
12,Cc1nc2n(n1)CC(Nc1ccnc(-c3ccccc3)n1)CC2 (stereo unspecified),3.43%
13,O=C(Nc1cccc(CN2CCC(CO)CC2)c1)c1cc(Cl)c[nH]1,-150%
14,COCCn1ccc(NC(=O)Nc2ccncc2)n1,4.49%
15,Cc1nc(C)n(CC2CCCCN2CC(=O)NCc2ccccn2)n1 (stereo unspecified),2.07%
16,O=C(CCc1ccsc1)N1CCCC(N2CCNC2=O)C1 (stereo unspecified),-5.7%
17,c1ccc(-c2cnc(CN(Cc3cccnc3)CC3CCCO3)o2)cc1 (stereo unspecified),17.5%
18,Cc1n[nH]c(C2CN(C(=O)c3ccc(=O)n(C)c3)CCO2)n1 (stereo unspecified),3.75%
19,CCC(=O)N1CCN(C(=O)Nc2ccccc2-c2cccs2)CC1,-3.21%
20,CCOc1ncccc1C(=O)Nc1c(C)cnn1CC1CC1,1.62%
21,Cc1oc(-c2ccccc2)nc1CC(=O)NC1=NCCS1,0.898%
22,Cc1cc(C)cc(OCC(=O)N2CCC2)c1,2.01%
23,CN(C)CC(=O)N1CCN(c2cc(N3CCCC3CO)ncn2)CC1 (stereo unspecified),-4.19%

row,SMILES,cytotoxicity at 10 µM
1,O=C(COc1ccccc1NCc1ccoc1)N1CCOCC1,3.61%
2,CCc1noc(CN(C)CCC(=O)Nc2ccc(Cl)cc2)n1,2.78%
3,CC(NC(=O)NCc1ccccn1)c1cccs1 (stereo unspecified),-14.4%
4,O=S(=O)(CCNCc1cccc2c1OCCO2)N1CCOCC1,-10.9%
5,N#Cc1cc(NC(=O)c2ccccc2)ccc1N1CCC(O)CC1,-9.55%
6,COc1ccc(CC(=O)N2CCCN(c3ccc(C#N)cc3)CC2)cc1,-1.95%
7,COCC1CN(Cc2ccncc2)Cc2nn(C)cc21 (stereo unspecified),-74.1%
8,CN(CCO)c1ncc(-c2ccc(NC(=O)[C@@H]3CCCCN3)cc2)cn1,0.609%
9,COCCN(C)C(C(=O)O)c1ccc(Cl)c(F)c1 (stereo unspecified),-2.46%
10,Cc1nccc(N[C@H]2CN(C(=O)C3(C#N)CCOCC3)C[C@@H]2C(C)C)n1,9.81%
11,CC(C)(CN1CCC2(CCOCC2)CC1)N1CCOCC1,-148%
12,Cc1noc2ncnc(N3CCC(O)(Cn4ccnc4)CC3)c12,0.648%
13,CCSc1ccc(C(=O)N2CC[C@](C)(O)[C@H](C)C2)s1,-12.2%
14,Cc1cncc(C(=O)N2CCN(c3cnn(C)c(=O)c3)CC2)c1,-20.4%
15,NC(=O)NCCC(=O)N1CCC(c2cc(Cc3ccccc3)n[nH]2)CC1,1.5%
16,O=S1(=O)C[C@@H]2[C@H](C1)N(Cc1ncc[nH]1)CCN2Cc1cccnc1,0.875%
17,COCCn1ccnc1-c1[nH]cnc1C,-18.4%
18,COc1ccc(CCN2CC(NCc3ncc[nH]3)CC2=O)cc1 (stereo unspecified),0.749%
19,COC(=O)NCC(=O)N(C)CC1Cc2ccccc2CN1C (stereo unspecified),-6.24%
20,CCC(=O)Nc1cccc(OCC(=O)N(C)CCCC2CCCO2)c1 (stereo unspecified),-4.63%
21,CN1CC2(CCC1=O)CCN(CC[C@@H](O)c1ccccc1)CC2,-0.355%
22,CN(C)CCn1ccnc1C1CCN(C(=O)CCc2ccncc2)CC1,-9.67%
23,CCc1cnc(NCC(C)Oc2cccnc2)nc1 (stereo unspecified),0.977%

row,SMILES,cytotoxicity at 10 µM
1,Cc1nccn1CCC1CCCCN1C(=O)c1ccc2[nH]nnc2c1 (stereo unspecified),19.9%
2,COCCNC(=O)c1cc(S(=O)(=O)N2CCCCC2)cs1,-8.94%
3,NC(=O)c1c[nH]nc1NC(=O)c1cccc(Cl)c1,-2.39%
4,CCn1cnnc1CNC(=O)N1CCN(c2cccc(C)c2)CC1,-3.42%
5,O=C(c1cc2c(s1)CCOC2)N1CCCCC1Cn1cccn1 (stereo unspecified),-6.52%
6,c1ccc2oc(CN3CCCC3Cn3cncn3)nc2c1 (stereo unspecified),-17.2%
7,c1cncc(COc2ccccc2CNC2CCc3ncnn3C2)c1 (stereo unspecified),-3.69%
8,Cc1cnn(CCNCc2csc(-c3ccco3)n2)c1,-5.28%
9,O=C(Cc1ccc2c(c1)OCCO2)N1CCN(c2cnccn2)CC1,-11.8%
10,COc1ccc(C2CCCN2Cc2nc3c(cnn3C)c(=O)[nH]2)cc1 (stereo unspecified),-9.77%
11,CS(=O)(=O)NCCCN1CCCC1c1ccsc1 (stereo unspecified),2.85%
12,CCc1nnc(CN2CCOC(Cn3cccn3)C2)o1 (stereo unspecified),-8.15%
13,O=C1C(NS(=O)(=O)c2cccc(F)c2)CCN1Cc1ccccc1 (stereo unspecified),-1.67%
14,Cc1nc(CSCCC(=O)NCc2ccncc2)cs1,-15.6%
15,OC(CN1CCC(c2ccn[nH]2)CC1)c1cc(F)ccc1F (stereo unspecified),-12.3%
16,O=C(c1cc2c(F)cccc2[nH]1)N1CCCCC1Cn1cccn1 (stereo unspecified),-7.95%
17,CCc1nc(C2CCCN2Cc2cnc(C)cn2)no1 (stereo unspecified),-14.6%
18,CCc1noc(C(C)N2CCN(C)CC2)n1 (stereo unspecified),-3.21%
19,Cc1cnn(C2CCCN(C(=O)Cc3ccc(C#N)cc3)C2)c1 (stereo unspecified),-8.45%
20,Cn1ncc(NCc2cccc(F)c2)c(Cl)c1=O,-7.72%
21,Cc1cc(C)n(CC2CCCN2C(=O)c2ccc(NC3CC3)nc2)n1 (stereo unspecified),6.53%
22,CC(C)C1CCCN1CCCc1nc(-c2cccs2)no1 (stereo unspecified),-16%
23,O=C1COc2c(cccc2C(=O)N2CCCC(n3cccn3)C2)N1 (stereo unspecified),-13.8%

row,SMILES,cytotoxicity at 10 µM
1,Cc1ccc(N2CCCC(NCC3=Cc4ccccc4OC3)C2)nn1 (stereo unspecified),-10.2%
2,O=C(CCNC(=O)c1ccoc1)Nc1cccc(F)c1,-8.63%
3,O=C(COCc1ccccc1Cl)N1CCCC(n2cccn2)C1 (stereo unspecified),10%
4,CN1CC(=O)N(c2ccsc2)CC12CCN(C(=O)N1CCCC1)C2 (stereo unspecified),-72.6%
5,O=C(CC1CC1)N[C@@H]1CN(Cc2cccnc2)C[C@@H]2CCCO[C@@H]21,-0.995%
6,CN(C)C(=O)N1CCOCC2(CCN(c3ncccn3)C2)C1 (stereo unspecified),-9.17%
7,Cc1nc(CN2CCC3(CCCN(Cc4ccoc4)C3)C2=O)cs1 (stereo unspecified),-0.142%
8,COc1cc(CNC(C)Cn2cccn2)cc2c1OCCO2 (stereo unspecified),1.67%
9,c1cnc(N2CCOCC3(CCCN(CC4CCOCC4)C3)C2)nc1 (stereo unspecified),-8.95%
10,Cn1cc(CN2C[C@@H](NC(=O)c3cscn3)[C@H]3OCCC[C@H]32)cn1,-11.7%
11,COCCN1C[C@H]2[C@@H](C1)N(Cc1cnn(C)c1)CC[C@H]2OC,8.47%
12,CCN1CCN(C)C(=O)C12CCN(C(=O)Cc1ccccn1)CC2,0.597%
13,CC(C)N1CCO[C@H]2CN(C(=O)c3ccsc3)C[C@H]21,-72%
14,CC[C@@H]1N(Cc2ccc(OC)cc2)CCC[C@]12CCC(=O)N2CCOC,14%
15,CO[C@H]1CCN(S(=O)(=O)c2cccs2)[C@H]1Cc1cccnc1,-75.5%
16,CN1CC(=O)N(c2cccc(F)c2)CC12CCN(S(C)(=O)=O)C2 (stereo unspecified),1.52%
17,O=C(c1ccccc1)N1C[C@H]2CCC[C@@]2(COCc2ccncc2)C1,1.59%
18,CC1N(c2cnn(C)c2)C(=O)COC12CCN(CC1CC1)CC2 (stereo unspecified),3.68%
19,Cc1noc(C)c1CN1C(=O)[C@@H]2CC[C@H]1CN(Cc1cccnc1N)C2,19.7%
